From ChEMBL document CHEMBL1122961 (J Med Chem, 1985)
Activity calls are given as the source filed them. No cut-off for these calls is given here.

Columns and labels:
[1] = target: T1, Adrenergic receptor alpha-1 (Rattus norvegicus, UniProt P15823+P23944+P43140); assay: In vitro inhibitory activity against alpha-1 adrenergic receptor from whole rat brain using [3H]WB-4101 as radioligand
T1 sequence (P15823 whole entry): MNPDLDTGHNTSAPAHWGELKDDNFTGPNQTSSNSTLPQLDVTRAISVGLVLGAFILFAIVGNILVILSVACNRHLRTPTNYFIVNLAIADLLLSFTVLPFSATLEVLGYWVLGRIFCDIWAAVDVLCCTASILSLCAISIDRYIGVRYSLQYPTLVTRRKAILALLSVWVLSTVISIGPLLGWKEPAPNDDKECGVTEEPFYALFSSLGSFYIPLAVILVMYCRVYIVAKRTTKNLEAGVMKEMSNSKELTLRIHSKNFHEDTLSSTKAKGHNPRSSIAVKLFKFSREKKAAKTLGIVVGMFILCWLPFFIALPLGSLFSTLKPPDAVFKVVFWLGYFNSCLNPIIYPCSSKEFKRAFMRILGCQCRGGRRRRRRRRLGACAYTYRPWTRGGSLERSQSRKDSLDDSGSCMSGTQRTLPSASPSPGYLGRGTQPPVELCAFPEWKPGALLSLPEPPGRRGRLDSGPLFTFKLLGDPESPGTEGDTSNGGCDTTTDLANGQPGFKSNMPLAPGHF
T1 sequence (P23944 whole entry): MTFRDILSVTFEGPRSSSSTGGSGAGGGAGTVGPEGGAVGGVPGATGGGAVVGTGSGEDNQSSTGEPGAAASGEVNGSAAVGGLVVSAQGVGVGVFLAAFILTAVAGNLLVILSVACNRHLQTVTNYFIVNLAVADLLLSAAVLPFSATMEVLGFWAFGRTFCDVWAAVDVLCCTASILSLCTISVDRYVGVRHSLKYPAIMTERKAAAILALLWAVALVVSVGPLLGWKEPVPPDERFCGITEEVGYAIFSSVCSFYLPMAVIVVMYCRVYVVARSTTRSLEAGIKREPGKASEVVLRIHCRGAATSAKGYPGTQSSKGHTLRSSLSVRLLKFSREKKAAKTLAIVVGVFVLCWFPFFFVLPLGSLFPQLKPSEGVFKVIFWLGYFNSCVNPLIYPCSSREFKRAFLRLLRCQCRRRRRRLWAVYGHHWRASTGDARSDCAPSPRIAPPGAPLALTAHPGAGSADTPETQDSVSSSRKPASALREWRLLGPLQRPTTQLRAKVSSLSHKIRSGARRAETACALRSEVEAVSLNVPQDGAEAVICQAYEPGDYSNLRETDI
T1 sequence (P43140 whole entry): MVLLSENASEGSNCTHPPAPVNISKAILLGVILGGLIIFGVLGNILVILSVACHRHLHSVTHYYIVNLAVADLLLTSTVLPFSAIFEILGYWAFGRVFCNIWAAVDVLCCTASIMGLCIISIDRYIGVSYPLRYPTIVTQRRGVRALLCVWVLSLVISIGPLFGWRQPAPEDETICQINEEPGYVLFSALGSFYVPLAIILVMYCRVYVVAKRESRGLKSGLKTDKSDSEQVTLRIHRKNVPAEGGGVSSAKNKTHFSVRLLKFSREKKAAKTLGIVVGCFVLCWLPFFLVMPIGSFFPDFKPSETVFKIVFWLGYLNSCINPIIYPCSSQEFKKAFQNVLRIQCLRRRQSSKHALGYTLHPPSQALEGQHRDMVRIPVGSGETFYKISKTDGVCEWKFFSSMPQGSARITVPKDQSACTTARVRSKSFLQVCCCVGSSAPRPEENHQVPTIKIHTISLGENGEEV
How it was run: (§1)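 Displacement binding on brain homogenates as earlier described; four to six test concentrations typically, each incubated in triplicate. IC50 in nM derived by appropriately weighted regression analysis.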

Rattus norvegicus [2] = assay: In vivo inhibitory activity against basal prolactin in male rat after subcutaneous administration; assay type: functional; conditions: sc, read-out: ID50 (the source's name)
How it was run: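 Male rats given one subcutaneous injection and decapitated 4 h later; trunk blood serum collected. One to three groups of three rats per dose, sera of three rats pooled equally. Prolactin measured by double-antibody RIA, expressed against NIH rat Prl RP-1 standard. Dose giving 50% serum prolactin reduction estimated graphically.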

Rattus norvegicus [3] = assay: In vivo inhibitory activity against ovum implantation in female rat after subcutaneous administration; assay type: functional; conditions: sc, read-out: ID50 (the source's name)
How it was run: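 Adult proestrus Ivanovas female rats mated with fertile males; sperm-positive females randomised next morning (day 1), 4-10 per group. Single subcutaneous dose on day 5; killed day 12, uteri inspected for fetuses or implantation sites, absence counted as inhibition.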

[4] = target: Serotonin (5-HT) receptor; assay: In vitro inhibitory activity against serotonin receptor from rat frontal cortex using [3H]spiperone as radioligand; assay type: tissue-based
[5] = target: Serotonin (5-HT) receptor; assay: In vitro inhibitory activity against serotonin receptor from whole rat brain using [3H]5-HT as radioligand
Dopamine receptor [6] = target: T2, Dopamine receptor (Bos taurus, UniProt Q95136+P20288); assay: In vitro inhibitory activity against dopamine receptor from calf caudate using [3H]dopamine as radioligand; assay type: protein assay; how it was run: as §1
Dopamine receptor [7] = target: T2, Dopamine receptor; assay: In vitro inhibitory activity against dopamine receptor from calf caudate using [3H]spiperone as radioligand; assay type: protein assay; how it was run: as §1
Rattus norvegicus [8] = assay: In vivo inhibitory against lactation in female rat after peroral administration; assay type: functional; conditions: po, read-out: ID50 (the source's name)
How it was run: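 […] rats dosed once daily from day 5 to 8. Nursing behaviour checked daily; dams losing more than two pups excluded.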

[9] = target: T3, Adrenergic receptor alpha-2 (Rattus norvegicus, UniProt P22086+P19328+P22909); assay: In vitro inhibitory activity against alpha-2 adrenergic receptor from rat brain minus cerebellum using [3H]clonidine as radioligand; assay type: tissue-based; how it was run: as §1
T3 sequence (P22086 whole entry): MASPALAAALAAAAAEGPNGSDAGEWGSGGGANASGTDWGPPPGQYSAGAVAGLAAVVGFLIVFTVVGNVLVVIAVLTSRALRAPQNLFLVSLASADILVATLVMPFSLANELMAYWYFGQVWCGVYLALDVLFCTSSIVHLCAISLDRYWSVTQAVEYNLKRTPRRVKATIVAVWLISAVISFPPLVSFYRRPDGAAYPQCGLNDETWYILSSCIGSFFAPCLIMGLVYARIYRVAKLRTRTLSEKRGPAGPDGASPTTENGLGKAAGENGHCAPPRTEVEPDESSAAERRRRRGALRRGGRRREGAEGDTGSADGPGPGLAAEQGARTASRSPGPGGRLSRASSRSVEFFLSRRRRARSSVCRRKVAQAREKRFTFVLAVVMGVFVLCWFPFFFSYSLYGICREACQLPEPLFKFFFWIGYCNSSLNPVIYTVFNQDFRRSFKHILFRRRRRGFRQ
T3 sequence (P19328 whole entry): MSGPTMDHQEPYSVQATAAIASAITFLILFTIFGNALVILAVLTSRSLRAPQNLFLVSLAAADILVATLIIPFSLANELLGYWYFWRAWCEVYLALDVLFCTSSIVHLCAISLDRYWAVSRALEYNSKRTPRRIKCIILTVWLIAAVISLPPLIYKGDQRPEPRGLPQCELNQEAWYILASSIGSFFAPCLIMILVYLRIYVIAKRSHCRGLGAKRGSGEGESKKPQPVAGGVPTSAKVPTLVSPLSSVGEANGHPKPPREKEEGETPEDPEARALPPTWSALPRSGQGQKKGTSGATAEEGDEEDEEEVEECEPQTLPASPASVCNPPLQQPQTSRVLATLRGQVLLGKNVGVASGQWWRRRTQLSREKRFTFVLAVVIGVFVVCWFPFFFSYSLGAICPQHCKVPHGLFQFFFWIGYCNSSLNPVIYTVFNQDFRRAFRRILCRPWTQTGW
T3 sequence (P22909 whole entry): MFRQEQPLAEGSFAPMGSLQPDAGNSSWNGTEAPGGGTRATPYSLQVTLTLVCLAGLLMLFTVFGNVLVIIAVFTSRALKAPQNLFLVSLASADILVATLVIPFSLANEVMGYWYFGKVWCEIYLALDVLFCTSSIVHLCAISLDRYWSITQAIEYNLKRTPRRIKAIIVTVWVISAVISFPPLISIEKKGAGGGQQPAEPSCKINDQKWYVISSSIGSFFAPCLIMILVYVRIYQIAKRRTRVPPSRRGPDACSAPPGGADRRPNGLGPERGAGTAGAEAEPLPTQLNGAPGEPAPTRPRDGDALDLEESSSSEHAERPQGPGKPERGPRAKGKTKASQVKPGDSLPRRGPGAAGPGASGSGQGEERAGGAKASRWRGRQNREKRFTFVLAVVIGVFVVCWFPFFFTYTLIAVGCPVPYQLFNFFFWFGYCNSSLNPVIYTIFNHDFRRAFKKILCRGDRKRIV

Rattus norvegicus [10] = assay: In vivo against inhibitory against lactation in female rat after peroral administration; i = No effect; assay type: functional, organism-based
Rattus norvegicus [11] = assay: In vivo inhibitory activity against ovum implantation in female rat after subcutaneous administration; i = No effect; assay type: functional, organism-based
How it was run: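 Adult proestrus Ivanovas female rats paired with males of proven fertility; sperm-positive next morning (day 1), randomised 4-10 per group. Single sc dose on day 5; killed day 12, uteri inspected for fetuses or implantation sites, none counting as inhibited.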

SMILES | IC50 [1] [nM] | ED50 (Rattus norvegicus [2]) [mg/kg] | ED50 (Rattus norvegicus [3]) [mg/kg] | IC50 [4] [nM] | IC50 [5] [nM] | IC50 (Dopamine receptor [6]) [nM] | IC50 (Dopamine receptor [7]) [nM] | ED50 (Rattus norvegicus [8]) [mg/kg] | IC50 [9] [nM] | ID50 (Rattus norvegicus [10]) | ID50 (Rattus norvegicus [11])
CCCN1C[C@H](CSC)C[C@@H]2c3cccc4[nH]cc(c34)C[C@H]21 [PERGOLIDE] | 550 | 0.0013 | 0.021 | 140 | 385 |  |  |  |  |  | 
CCCN1C[C@@H](CSC)C[C@@H]2Cc3c(O)cccc3C[C@H]21 | 640 | 0.004 | 0.018 | 720 | 2000 | 22 | 60 | 0.058 | 250 |  | 
CCCN1CC(NS(=O)(=O)N(CC)CC)CC2Cc3c(O)cccc3CC21 (stereo not drawn) [QUINAGOLIDE] |  | 0.005 | 0.017 |  |  |  |  | 0.03 |  |  | 
CN1CCc2cccc3c2[C@H]1Cc1ccc(O)c(O)c1-3 [APOMORPHINE] |  |  |  |  | > 10000 |  |  |  |  | inactive | inactive
CCN(CC)S(=O)(=O)N[C@H]1C[C@@H]2c3cccc4[nH]cc(c34)C[C@H]2N(C)C1 [ETISULERGINE] |  |  | 0.028 |  | > 5000 |  |  | 0.19 |  |  | 
